Assay results as given in paper PMC5587398 (Journal of pharmaceutical and biomedical analysis, 2017).

Columns and labels:
[1] = Pharmacokinetic study in mice after single oral dose; assay type: in vivo, male C57BL/6 mice
Method in brief: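 Male C57BL/6 mice (~30 g; 12 total, n=4 per time point) got a single 30 mg/kg gavage, 10 mL/kg, in 20 mM citric buffer (pH~3). K2EDTA blood was drawn at 0.167–24 hr and the plasma stored at -80°C. Plasma was precipitated with ACN/MeOH 7/3 containing deuterated IS, then run on HILIC amide +ESI SRM (0.01–25 µM calibration). Non-compartmental parameters were taken from mean concentrations per time point.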

[2] = Pharmacokinetic study in rats after single oral dose; assay type: in vivo, male Sprague-Dawley rats; conditions: plasma
Method in brief: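 Male Sprague-Dawley rats (~300 g, n=4) got a single 30 mg/kg oral gavage, 10 mL/kg, in 20 mM citric buffer (pH~3). K2EDTA blood was drawn at 0.167, 0.5, 1, 2, 3, 5, 7 and 24 hr, and plasma was stored at -80°C. Analysis used IS-containing ACN/MeOH precipitation and HILIC-UPLC-MS/MS. Non-compartmental analysis used linear-trapezoidal AUC; t1/2 = 0.693/λ, with λ from ≥3 terminal points.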

[3] = male, C57BL/6, mouse, plasma, po, 30 mg/kg
[4] = male, Sprague-Dawley, rat, po, 30 mg/kg

half-life ([1]; male, C57BL/6 (mice), Sprague-Dawley (rats), mouse, plasma, po, 30 mg/kg): 7 to 8 h | AUC(0-inf) [1, 3]: 84100 ng·h/mL | Cmax [1, 3]: 5620 ng/mL | Tmax [1, 3]: 5 h | absorption after PO administration ([1]; rodents (mice and rats), PO administration, summary statement): well absorbed | t(1/2) ([2]; male SD rats (n=4), 30 mg/kg PO single dose, mean ± SD): 7.9 ± 0.9 h | AUC(0-inf) [2, 4]: 91700 ± 18000 ng·h/mL | Cmax [2, 4]: 13300 ± 2600 ng/mL | Tmax [2, 4]: 0.58 ± 0.48 h
Compound: NC1=NCCN1CC(=O)O [cyclocreatine, 1-Carboxymethyl-2-iminoimidazolidine]
